What was measured:
[1] = Antagonist activity at muscarinic M1 receptor in New Zealand rabbit vas deferens assessed as effect on electrically-stimulated muscle contraction after 60 mins; assay type: functional, Oryctolagus cuniculus
[2] = biological target: T1, Muscarinic acetylcholine receptor M4 (Homo sapiens, UniProt P08173); experiment: Displacement of [3H]NMS from human cloned muscarinic M4 receptor expressed in CHO cells by scintillation counting; assay type: cell-based
T1 sequence (P08173 whole entry): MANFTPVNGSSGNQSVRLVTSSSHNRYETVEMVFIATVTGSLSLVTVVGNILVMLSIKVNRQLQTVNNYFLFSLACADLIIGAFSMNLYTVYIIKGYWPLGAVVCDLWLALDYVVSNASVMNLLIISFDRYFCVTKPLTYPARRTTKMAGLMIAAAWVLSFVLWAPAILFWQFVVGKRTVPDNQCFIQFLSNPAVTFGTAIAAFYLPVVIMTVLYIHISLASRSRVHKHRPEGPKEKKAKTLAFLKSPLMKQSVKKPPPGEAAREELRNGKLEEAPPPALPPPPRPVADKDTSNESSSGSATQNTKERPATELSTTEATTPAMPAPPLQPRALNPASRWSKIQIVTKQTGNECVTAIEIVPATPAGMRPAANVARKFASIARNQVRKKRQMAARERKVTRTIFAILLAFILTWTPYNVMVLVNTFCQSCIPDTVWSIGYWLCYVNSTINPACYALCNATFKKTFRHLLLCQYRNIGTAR

[3] = biological target: Muscarinic acetylcholine receptor M3 (Cavia porcellus) (UniProt Q8VH26); experiment: Antagonist activity at muscarinic M3 receptor in guinea pig ileum assessed as effect on isotonic tension after 60 mins; assay type: functional, tissue-based
[4] = biological target: T2, Muscarinic acetylcholine receptor M2 (Homo sapiens, UniProt P08172); experiment: Displacement of [3H]NMS from human cloned muscarinic M2 receptor expressed in CHO cells by scintillation counting; assay type: cell-based
T2 sequence (P08172 whole entry): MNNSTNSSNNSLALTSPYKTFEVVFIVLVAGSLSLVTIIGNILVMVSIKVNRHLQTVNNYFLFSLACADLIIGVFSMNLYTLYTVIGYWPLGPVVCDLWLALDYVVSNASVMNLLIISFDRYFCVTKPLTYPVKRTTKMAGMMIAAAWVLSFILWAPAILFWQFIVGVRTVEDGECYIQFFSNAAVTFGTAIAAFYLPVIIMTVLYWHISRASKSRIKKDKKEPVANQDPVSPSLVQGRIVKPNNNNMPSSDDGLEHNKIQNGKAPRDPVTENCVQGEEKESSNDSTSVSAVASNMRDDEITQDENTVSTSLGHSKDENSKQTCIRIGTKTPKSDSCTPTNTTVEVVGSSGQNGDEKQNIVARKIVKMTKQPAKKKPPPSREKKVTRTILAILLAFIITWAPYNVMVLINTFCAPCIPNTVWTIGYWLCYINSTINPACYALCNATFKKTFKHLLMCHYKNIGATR
Procedure, shortened: (§1)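 Equilibrium radioligand binding in CHO cells expressing the human muscarinic subtype, following the authors' earlier protocol.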

[5] = biological target: T3, Muscarinic receptor 4 (Cavia porcellus) (UniProt Q8VH25); experiment: Antagonist activity at muscarinic M4 receptor in guinea pig lung strips assessed as effect on isotonic contraction after 60 mins; assay type: functional
T3 sequence (whole entry): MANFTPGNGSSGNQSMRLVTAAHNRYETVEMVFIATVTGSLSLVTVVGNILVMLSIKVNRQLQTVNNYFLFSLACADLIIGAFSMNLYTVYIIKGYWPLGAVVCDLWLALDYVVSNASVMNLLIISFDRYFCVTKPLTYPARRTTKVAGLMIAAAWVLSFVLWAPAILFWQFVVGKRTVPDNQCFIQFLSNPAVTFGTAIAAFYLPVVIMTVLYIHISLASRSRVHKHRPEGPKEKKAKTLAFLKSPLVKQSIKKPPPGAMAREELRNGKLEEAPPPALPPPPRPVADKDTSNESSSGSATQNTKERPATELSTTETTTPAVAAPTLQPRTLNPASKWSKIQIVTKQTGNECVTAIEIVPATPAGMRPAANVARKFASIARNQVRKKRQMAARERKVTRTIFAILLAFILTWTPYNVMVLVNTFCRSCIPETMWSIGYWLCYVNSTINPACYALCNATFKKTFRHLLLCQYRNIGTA

[6] = biological target: Muscarinic acetylcholine receptor M3 (Homo sapiens, UniProt P20309); experiment: Displacement of [3H]NMS from human cloned muscarinic M3 receptor expressed in CHO cells by scintillation counting; assay type: cell-based
[7] = biological target: T4, Muscarinic receptor 2 (Cavia porcellus) (UniProt Q8VH27); experiment: Antagonist activity at muscarinic M2 receptor in guinea pig left atrium assessed as effect on electrically-stimulated inotropic activity after 60 mins; assay type: functional, tissue-based; conditions: Cardiac atrium
T4 sequence (whole entry): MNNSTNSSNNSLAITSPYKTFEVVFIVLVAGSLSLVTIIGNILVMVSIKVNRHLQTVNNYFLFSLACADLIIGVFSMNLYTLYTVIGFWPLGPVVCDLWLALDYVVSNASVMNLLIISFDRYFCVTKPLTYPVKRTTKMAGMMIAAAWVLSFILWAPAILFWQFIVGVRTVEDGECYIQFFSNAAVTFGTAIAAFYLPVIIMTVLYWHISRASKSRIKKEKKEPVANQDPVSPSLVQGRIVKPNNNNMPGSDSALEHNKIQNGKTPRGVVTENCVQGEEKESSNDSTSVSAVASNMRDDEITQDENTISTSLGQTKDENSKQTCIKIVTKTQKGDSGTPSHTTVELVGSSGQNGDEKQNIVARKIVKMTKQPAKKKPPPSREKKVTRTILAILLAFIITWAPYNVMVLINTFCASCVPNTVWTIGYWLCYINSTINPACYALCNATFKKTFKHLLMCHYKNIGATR

[8] = biological target: T5, Muscarinic acetylcholine receptor M1 (Homo sapiens, UniProt P11229); experiment: Displacement of [3H]NMS from human cloned muscarinic M1 receptor expressed in CHO cells by scintillation counting; assay type: cell-based
T5 sequence (P11229 whole entry): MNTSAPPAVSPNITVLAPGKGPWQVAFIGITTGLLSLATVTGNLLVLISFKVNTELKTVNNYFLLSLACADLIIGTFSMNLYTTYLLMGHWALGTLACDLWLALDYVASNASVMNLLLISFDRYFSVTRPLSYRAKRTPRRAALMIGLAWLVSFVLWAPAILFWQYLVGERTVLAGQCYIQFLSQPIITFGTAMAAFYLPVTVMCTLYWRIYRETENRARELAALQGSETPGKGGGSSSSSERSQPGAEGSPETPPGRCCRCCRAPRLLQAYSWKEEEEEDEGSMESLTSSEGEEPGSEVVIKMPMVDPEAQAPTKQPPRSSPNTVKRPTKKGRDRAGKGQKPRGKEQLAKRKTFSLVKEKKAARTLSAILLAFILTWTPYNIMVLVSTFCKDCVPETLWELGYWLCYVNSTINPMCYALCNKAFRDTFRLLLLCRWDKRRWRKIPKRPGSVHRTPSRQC

[9] = biological target: T6, Muscarinic acetylcholine receptor M5 (Homo sapiens, UniProt P08912); experiment: Displacement of [3H]NMS from human cloned muscarinic M5 receptor expressed in CHO cells by scintillation counting; assay type: cell-based; procedure, shortened: as §1
T6 sequence (P08912 whole entry): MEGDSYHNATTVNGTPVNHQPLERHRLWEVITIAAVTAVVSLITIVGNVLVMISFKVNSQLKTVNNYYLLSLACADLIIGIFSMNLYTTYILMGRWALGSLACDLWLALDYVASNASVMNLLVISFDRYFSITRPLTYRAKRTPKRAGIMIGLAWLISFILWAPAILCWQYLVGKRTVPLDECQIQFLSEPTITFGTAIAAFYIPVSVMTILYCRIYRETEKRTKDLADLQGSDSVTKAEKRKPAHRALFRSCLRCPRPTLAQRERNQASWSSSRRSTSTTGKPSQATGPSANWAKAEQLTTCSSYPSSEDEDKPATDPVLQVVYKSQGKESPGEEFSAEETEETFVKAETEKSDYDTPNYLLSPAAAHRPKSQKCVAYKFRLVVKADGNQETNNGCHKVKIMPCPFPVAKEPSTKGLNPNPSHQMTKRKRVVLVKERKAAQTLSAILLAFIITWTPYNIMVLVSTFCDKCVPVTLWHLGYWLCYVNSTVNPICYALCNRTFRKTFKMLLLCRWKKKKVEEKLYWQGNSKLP

Sequence of Muscarinic acetylcholine receptor M3 (P20309 whole entry): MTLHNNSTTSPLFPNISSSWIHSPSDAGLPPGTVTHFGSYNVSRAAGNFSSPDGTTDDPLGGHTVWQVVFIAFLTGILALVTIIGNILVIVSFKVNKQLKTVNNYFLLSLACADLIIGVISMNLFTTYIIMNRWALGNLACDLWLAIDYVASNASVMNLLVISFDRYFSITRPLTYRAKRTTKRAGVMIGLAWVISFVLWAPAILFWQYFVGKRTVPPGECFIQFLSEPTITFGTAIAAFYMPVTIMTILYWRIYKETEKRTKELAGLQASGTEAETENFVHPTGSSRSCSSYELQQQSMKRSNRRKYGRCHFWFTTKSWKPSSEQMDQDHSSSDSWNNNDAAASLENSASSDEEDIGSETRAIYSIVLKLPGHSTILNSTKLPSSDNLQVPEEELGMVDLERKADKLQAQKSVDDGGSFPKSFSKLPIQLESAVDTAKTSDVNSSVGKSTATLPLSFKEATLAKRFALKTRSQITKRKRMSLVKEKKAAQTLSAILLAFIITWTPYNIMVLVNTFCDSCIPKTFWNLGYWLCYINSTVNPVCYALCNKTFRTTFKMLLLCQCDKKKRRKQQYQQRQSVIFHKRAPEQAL
Sequence of Muscarinic acetylcholine receptor M3 (Cavia porcellus) (Q8VH26 1-587): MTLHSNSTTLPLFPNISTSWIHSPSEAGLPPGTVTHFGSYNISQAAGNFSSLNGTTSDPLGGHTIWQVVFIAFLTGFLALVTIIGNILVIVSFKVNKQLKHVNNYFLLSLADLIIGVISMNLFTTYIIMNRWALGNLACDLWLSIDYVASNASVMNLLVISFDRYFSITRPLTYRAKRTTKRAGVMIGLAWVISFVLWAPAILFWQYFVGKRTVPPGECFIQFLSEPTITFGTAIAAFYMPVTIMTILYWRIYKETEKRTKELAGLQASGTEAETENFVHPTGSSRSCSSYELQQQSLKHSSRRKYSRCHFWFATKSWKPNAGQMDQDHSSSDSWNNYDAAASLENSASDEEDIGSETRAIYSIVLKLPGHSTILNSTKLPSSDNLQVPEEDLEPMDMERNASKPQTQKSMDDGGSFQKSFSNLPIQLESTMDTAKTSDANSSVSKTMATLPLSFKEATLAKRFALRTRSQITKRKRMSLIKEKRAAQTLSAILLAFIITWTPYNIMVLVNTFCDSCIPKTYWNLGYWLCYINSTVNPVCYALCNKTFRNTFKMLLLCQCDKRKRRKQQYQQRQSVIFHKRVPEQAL

Structure (SMILES)	pKb [1]	Ki [2]	pKb [3]	Ki [4]	pKb [5]	Ki [6]	pKb [7]	Ki [8]	Ki [9]
C[N+]1(C)CCCC1c1ccc(C(c2ccccc2)c2ccccc2)o1.[I-] (mixture of isomers)	7.91								
CN1CCC[C@@H]1c1ccc([C@](O)(c2ccccc2)C2CCCCC2)o1	9.58	3.98 nM	8.76	4.57 nM	5.92	1.66 nM	7.91	1.23 nM	3.31 nM
CN1CCC[C@H]1c1ccc([C@](O)(c2ccccc2)C2CCCCC2)o1		55 nM	7.66	60.3 nM	5.84	23.4 nM	6.65	22.9 nM	27.5 nM
CN1CCCC1c1ccc(C(O)(c2ccccc2)c2ccccc2)o1 (racemic)	6.91	105 nM	6.65	29.5 nM	< 5	95.5 nM	6.92	35.5 nM	97.7 nM
C[N+]1(C)CCC[C@H]1c1ccc([C@](O)(c2ccccc2)C2CCCCC2)o1		33.1 nM	7.95	20 nM	6.16	9.33 nM	7.32	9.12 nM	12 nM
CN1CCCC1c1ccc(C(c2ccccc2)c2ccccc2)o1 (centres undefined)	6.64	158 nM	6.81	64.6 nM	5.19	85.1 nM	6.52	42.7 nM	105 nM
C[N+]1(C)CCC[C@@H]1c1ccc([C@](O)(c2ccccc2)C2CCCCC2)o1.[I-]	10.15	4.27 nM	8.95	2.34 nM	7.75	1.51 nM	8.49	0.692 nM	1.55 nM
C[N+]1(C)CCCC1c1ccc(C(c2ccccc2)C2CCCCC2)o1 (mixture of isomers)		19.5 nM	7.88	17.4 nM	5.69	8.91 nM	6.21	6.61 nM	15.5 nM
C[N+]1(C)CCCC1c1ccc(C(c2ccccc2)c2ccccc2)o1 (racemic)		38 nM		13.5 nM		23.4 nM		11.5 nM	31.6 nM
C[N+]1(C)CCC[C@@H]1c1ccc([C@@](O)(c2ccccc2)C2CCCCC2)o1		372 nM	6.95	87.1 nM	6.33	155 nM	6.85	47.9 nM	229 nM
